These results are taken from ChEMBL document CHEMBL4513216, “Probing the Open Global Health Chemical Diversity Library for Multistage-Active Starting Points for Next-Generation Antimalarials” (ACS Infect Dis, 2020).

Structures are written as SMILES.

This data set can be described thus: Toxicity liver stage against HepG2, at 10uM. Conditions: human, HepG2-A16-CD81EGFP cells; read-out: INHIBITION
The arrangement: test concentration 10 uM, cell line HepG2-A16-CD81EGFP. Format: cell-based. The essentials: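 Uninfected HepG2-A16-CD81EGFP cells, 3 × 10^3 per well, 1536-well, plated on prespotted compound at 10 μM final, parasite-free screening media added to match infected plates; puromycin 10 μM positive, DMSO 0.5% negative; run in parallel with 48 h PbLuc assay at 37 °C, 5% CO2; viability by CellTiter-Glo luminescence, normalized to controls.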
As to `CCN(CC(=O)NC(C)C)S(=O)(=O)N1CCCCCC1`, the cytotoxicity at 10 µM came to 2.37%.
The same measure for `O=C(COc1coc(CN2CCCC2)cc1=O)Nc1cc(Cl)ccc1Cl`: -1.71%.
As for `CCOC(=O)CCC(=O)N1CC(c2nc(Cc3ccccc3)no2)C1`, the cytotoxicity at 10 µM was -2.42%.
The same measure for `O=C(NCCN1CCOCC1)c1cc2c(s1)CCN2Cc1cccnc1`: -7.98%; for `CC(C)NC(=O)[C@H]1CCS(=O)(=O)[C@@H]2CN(c3ncc(F)cn3)C[C@H]12`: -136%.
Then `CC(C)N(C)C(=O)C1=NOC2(CCN(C(=O)c3ccnnc3)C2)C1` (configuration not stated), with -119%; and `Cc1noc([C@@H]2C[C@H]3OCC[C@H]3N(S(=O)(=O)N(C)C)C2)n1`, with -122%; and `Cc1nc(CN2CCO[C@H]3CN(C(=O)Cc4cccs4)C[C@H]32)cs1`, with -124%.
Then `Cc1nc(C(=O)N2C[C@@H]3COC[C@]3(COCc3cccnc3)C2)cs1`, with -1.92%.
Consider `COc1cc2[nH]c(C(=O)O)cc2c(OC)c1C`, for which the cytotoxicity at 10 µM was -1.51%.
The same measure for `Cc1ccc(CN(C)CC2(O)CCCN(C)C2)o1` (configuration not stated): -8.08%; for `CCn1nc(C)c2nc(C(C)C)nc(NCCCn3ccnc3)c21`: 10.8%.
Then `CN1CCC(CCc2ccnc(Nc3cnccn3)c2)CC1`, with -12.6%.
Then `CNc1cc(C)nc(C2COCCN2CCOc2ccc(F)cc2)n1` (configuration not stated), with 3.18%.
`Cc1ncc(CN2CCc3nc4cc(C(C)(C)C)nn4c(O)c3C2)n1C`: the cytotoxicity at 10 µM is 8.62%.
On to `O=C(C1CCC1)N1CCC(c2ncc3c(n2)CCNC3)CC1`, for which the cytotoxicity at 10 µM was -25.1%.
Then `Cc1ccc(-n2c(SCC(=O)O)nnc2-c2ccccc2)cc1`, with -19.3%; and `CN1CC(=O)N(C2CCNCC2)Cc2c(NC3CCC3)ncnc21`, with 3.9%; and `CN(C(=O)OC(C)(C)C)C1CCN(C(=O)c2ccc(Cl)o2)C1` (configuration not stated), with -42.5%.
The same measure for `O=C(CN1CCCCCC1=O)NC1CCc2nccn2C1` (configuration not stated): 2.8%; for `C[C@H](O)c1cnn(-c2ccccc2)c1`: 0.503%.
The same measure for `COC(C)c1noc(CN(C)c2nccnc2C#N)n1` (configuration not stated): 0.462%.
As for `CC(CNC(=O)NCc1ccco1)N1CCc2sccc2C1` (configuration not stated), the cytotoxicity at 10 µM was -11.5%.
Consider `CNC(=O)N(C)CC1(c2ccc(Br)cc2)CC1`, for which the cytotoxicity at 10 µM is -9.6%.
The same measure for `COCCCn1ccc(NC2CCOCC2)n1`: 3.31%; for `Cn1ccc2c(C(=O)NCC3(C(N)=O)CCOCC3)cccc21`: -1.21%; for `CCOc1ccnc(N2CCCN(c3nc(CC)ns3)CC2)n1`: 1.19%.
The same measure for `CC(=O)N(C)CC(=O)NC1(c2ccc(Br)cc2)CC1`: -10.7%.
As for `c1ccc(Cc2noc(CN3CCCC3C3CCCCC3)n2)cc1` (configuration not stated), the cytotoxicity at 10 µM was 11.9%.
The same measure for `CCNC(=O)CN1CCOC(c2ccccc2C(F)(F)F)C1` (configuration not stated): 3.09%; for `Cn1nnnc1SC1CCCN(c2cccc(F)c2)C1=O` (configuration not stated): 3.85%.
Then `Cc1cc(CN2CCc3nn(C)c(=O)cc3C2)no1`, with -9.01%; and `CCc1nc(CCNC(=O)Nc2cccc(C(=O)NC)c2C)cs1`, with -11.2%; and `Cc1cc(NC2CCc3nc(C)nn3C2)n2ncnc2n1` (configuration not stated), with -6.29%.
The same measure for `CC(=O)c1c(F)cccc1N1CCC(C(N)=O)CC1`: 6.75%.
With `Cc1noc(CCCC(=O)N(CCC(=O)O)Cc2ccc(F)c(F)c2)n1`, the cytotoxicity at 10 µM is -11.3%.
The same measure for `Cc1n[nH]c(C)c1NC(=O)Nc1cccnc1N1CCCC1`: -14%; for `CC(C)(C)CC(=O)NCC(=O)Nc1ccn(Cc2ccncc2)n1`: 13.2%.
The same measure for `CCc1sc(C(=O)Nc2cnn(CC(=O)NC3CC3)c2)cc1C`: -2.17%; for `N#Cc1ccnc(N2CCN(C(=O)c3ccc4c(c3)CCO4)CC2)c1`: -5.75%; for `COC(=O)NC1(C(=O)Nc2ccc(-c3ncc[nH]3)cc2)CCCC1`: -14.4%.
The same measure for `CC(C)COCCCNC(=O)NC(C)c1ccc(-n2cncn2)cc1` (configuration not stated): 2.42%.
With `Cc1cccc(CN(Cc2ccccn2)S(=O)(=O)N(C)C(C)C)c1`, the cytotoxicity at 10 µM is -5.02%.
In the case of `CC(C)(C)OC(=O)N1CSC[C@@H]1C(=O)NCc1cccc(C#N)c1`, the cytotoxicity at 10 µM is -5.88%.
Then `CC(C)OCCC(=O)Nc1ncn(CC(=O)N2CCCCCC2)n1`, with -1.61%.
The same measure for `CC(=O)N1CCN(C(=O)NCCCN(C)S(C)(=O)=O)CC1`: -7.33%; for `Cc1cc(C(=O)N2CCCC2)ccc1NCCO`: -3.87%; for `O=C(CCn1c(=O)oc2ccccc21)NCC(O)c1ccc(F)c(F)c1` (configuration not stated): -12.5%.
The same measure for `Cc1ccc(C)c(Sc2nccn(C)c2=O)c1`: 6.43%; for `C=C(C)CNC(C)c1ccc(S(C)(=O)=O)c(F)c1` (configuration not stated): 0.563%.
In the case of `CSCC(C)(O)CNC(=O)c1ccc(Br)cc1C` (configuration not stated), the cytotoxicity at 10 µM is 1.57%.
The same measure for `Cn1cc(Br)c(=O)c(NS(=O)(=O)c2ccc(F)cc2)c1`: -8.87%; for `CC(CN1CCOCC1)NC(=O)N(C)Cc1ccc(Cl)s1` (configuration not stated): 7.21%; for `Cc1cn(CC(=O)N(C)Cc2cccc3ncccc23)c(=O)[nH]c1=O`: 14.2%.
Then `COCc1cc(CNCc2c(C)n(CC(N)=O)c3ccccc23)n[nH]1`, with -0.31%.
Then `CC(=O)c1cnc(NCCc2csc(-c3cnccn3)n2)nc1C`, with 6.09%.
`CCNC(=O)[C@@H]1C[C@H](N)CN1C(=O)C1(c2ccc(OC)cc2)CCCC1`: the cytotoxicity at 10 µM stood at 5.67%.
`c1cncc(C[C@@H]2CC[C@H](CN3CCCOCC3)O2)c1`: the cytotoxicity at 10 µM came to 2.13%.
The same measure for `COc1ccc(-n2c(CCC(=O)O)nc3ccccc32)cc1CO`: -0.334%.
The same measure for `COCc1noc(CCNC(=O)c2ccc(C3CCCO3)s2)n1` (configuration not stated): 3.19%; for `CN1CCN(Cc2cnc(S(=O)(=O)CC3CC3)n2CC2CCCO2)CC1` (configuration not stated): -2.87%; for `COc1ccccc1-n1cc(C(=O)NCCCn2ccnn2)cn1`: -6.01%.
The same measure for `Cc1cnc(C)c(N2CC[C@H](N3CCOCC3)[C@H](CCCO)C2)n1`: 6.12%.
As for `Cn1ncc(N2CCC(CNC(=O)[C@@H](N)c3ccccc3)CC2)cc1=O`, the cytotoxicity at 10 µM was determined as 4.18%.
Then `O=C(c1ccc(=O)[nH]c1)N1CCCC2(C=Cc3ccccc3O2)CC1` (configuration not stated), with 12.5%; and `Cc1cccc(CN(C(=O)CS(C)(=O)=O)C(C)C)c1`, with 1.68%; and `c1csc(CN(Cc2ccsc2)CC2CCCO2)n1` (configuration not stated), with -1.32%.
Then `CCCN1CC2(CCN(c3ccc(C(C)=O)cn3)CC2)CC1C(=O)O` (configuration not stated), with -0.909%.
Then `COC(=O)CCC(=O)NCc1cccnc1N1CCc2ccccc2C1`, with -8.09%.
Regarding `COc1cccc2c1OCC(CNC(=O)Cc1c(C)nc(N)nc1C)C2` (configuration not stated), the cytotoxicity at 10 µM was -140%.
Then `COCCN(C)CCN1CC2(CCN(C3CCCNC3)CC2)OC1=O` (configuration not stated), with 2.28%.
In the case of `O=C(CCn1cnnc1)N1CCCC(c2ncc[nH]2)C1` (configuration not stated), the cytotoxicity at 10 µM is -9.01%.
The same measure for `COc1ccc(Cl)cc1NCC(=O)NCc1cccnc1OC`: -10.3%; for `CCNC(=O)NC(=O)CNC(C)(C)c1ccc2c(c1)OCO2`: -8.58%; for `Cc1nccn1C1CCCN(C(=O)c2sccc2-n2cnnn2)C1` (configuration not stated): -12.2%.
Then `CCN1CC(C(=O)NCc2ccnc(-n3cccn3)c2)CC1=O` (configuration not stated), with -9.3%.
Then `CCc1nc(CC(=O)N2CCn3c(CC)nnc3C2)cs1`, with -11.4%; and `CCN(CC1CCCO1)C(=O)Nc1cc(C)ccc1S(C)(=O)=O` (configuration not stated), with -12.5%.
Regarding `CCC(O)CN1CCN(C(=O)c2cccc(CC#N)c2)CC1` (configuration not stated), the cytotoxicity at 10 µM was -11.6%.
The same measure for `CCc1nnc(CN2CCN(CC(O)c3ccccc3)CC2)o1` (configuration not stated): -12.3%.
Then `CC(C)c1noc(CCC(=O)NC2CCS(=O)(=O)C2)n1` (configuration not stated), with -15.6%; and `Cc1cnn(CC2CN(Cc3noc(C4CC4)n3)CCO2)c1` (configuration not stated), with -11.4%; and `c1cnn(CC2CN(Cc3nc(C4CC4)no3)CCO2)c1` (configuration not stated), with -27.6%.
Then `CC(C(=O)NCc1ccc(N2CCCCCC2)nc1)S(C)(=O)=O` (configuration not stated), with -11.9%.
As for `Cc1cc(C(=O)NCCN2CCCC(C)C2)nn1C` (configuration not stated), the cytotoxicity at 10 µM was -2.79%.
The same measure for `Cc1cnn(CC(C)NCc2csc(-c3ccco3)n2)c1` (configuration not stated): 3.44%; for `COCCN1CCN(Cc2c(C3CCNCC3)[nH]c3ncccc23)CC1`: -23.2%.
On to `Cc1nn(C)c(Cl)c1CNCc1cccnc1N1CCCCC1`, for which the cytotoxicity at 10 µM was -145%.
The same measure for `Cc1nc2sccn2c1CN(CCCN(C)C)Cc1ccccn1`: 3.38%; for `O=C(C1CCCO1)N1CCCn2c(nnc2Cn2ccnc2)C1` (configuration not stated): 15.7%.
On to `CCOCC(=O)N1CCC2(CC1)COC(COCc1ccccn1)C2` (configuration not stated), for which the cytotoxicity at 10 µM is -127%.
Then `O=C(O)c1c(-c2ccncc2)ncc2c1CCN(C1CCOC1)C2` (configuration not stated), with 15%; and `Cc1nc(COCc2cnc3n2CCN(C2CCC2)C3C)cs1` (configuration not stated), with -3.82%; and `CC(C)c1nn(C)c(N(C)C)c1CNC1CCOc2c(F)cccc21` (configuration not stated), with -1.99%.
Then `CC(C)N(C)Cc1cnc2n1CCN(C(=O)Cc1ccsc1)C2`, with -118%.
The same measure for `COc1cccc(C=CCCN2CCCN(C(C)=O)CC2)c1`: 6.67%; for `O=C1OCCN1CC(=O)N1C[C@@H]2CC[C@H]1CN(C(=O)c1ccccc1)C2`: 5.46%.
